Assay results of several laboratories.
≈ marks a conversion by molar mass, not a printed value.
Organism: Pseudomonas aeruginosa

Structure (SMILES) | observed | method | strain | tested at | time | quantity | result
C[C@H]1COc2c(N3CCN(C)CC3)c(F)cc3c(=O)c(C(=O)O)cn1c23 | microbial killing | – | ATCC47085 | – | – | MBC | 7.81 µg/mL (≈ 21.6 µM)
Cl.N[C@@H]1CCN(c2cc(C(=O)NCC(=O)O)ccc2NC(=O)c2cc(Br)c(Br)[nH]2)C1 | microbial growth | broth dilution | ATCC27853 | – | – | MIC | > 32 µg/mL
COc1cccc(C(O)C#Cc2ccc(O)c(OC)c2)c1 (stereo not drawn) | microbial growth | absorbance | – | 10 µM | 24 h | activity vs control | 96%
O=C(C=Cc1ccc(O)c(O)c1)OCc1ccccc1 | microbial growth | broth dilution | ATCC27853 | – | – | MIC | 8 µg/mL (≈ 29.6 µM)
COc1cc(C#CC(=O)C2CCCCC2)ccc1O | microbial growth | absorbance | – | 100 µM | 24 h | activity vs control | 80%
CC(C)(C)OC(=O)N1CCN(c2cc(C(=O)NCC(=O)O)ccc2NC(=O)c2cc(Br)c(Br)[nH]2)CC1 | microbial growth | broth dilution | ATCC27853 | – | – | MIC | > 32 µg/mL
CC(C)NCC(COc1cccc2ccccc12)OC(=O)C=Cc1ccc(O)c(O)c1 (stereo not drawn) | microbial growth | broth dilution | ATCC27853 | – | – | MIC | 64 µg/mL (≈ 152 µM)
OC(C#Cc1ccc(F)c(F)c1)c1ccccc1Cl (stereo not drawn) | microbial growth | absorbance | – | 100 µM | 24 h | activity vs control | 97%
CC(C)(O/N=C(\C(=O)N[C@@H]1C(=O)N2C(C(=O)[O-])=C(C[n+]3ccccc3)CS[C@H]12)c1csc(N)n1)C(=O)O | microbial growth | – | PAO1 | – | – | MIC90 | 4 µg/mL (≈ 7.32 µM)
Cc1[nH]c(C(=O)Nc2ccc(C(=O)NCC(=O)O)cc2N2CC[C@H](NC(=O)OC(C)(C)C)C2)c(Cl)c1Cl | microbial growth | broth dilution | ATCC27853 | – | – | MIC | > 32 µg/mL
COc1cc(C=Nc2ccc(C)cc2Cl)ccc1O | microbial growth | disc diffusion | – | 2000 µg/mL | 24 h | inhibition zone | 12.7 mm
CC(C)(C)OC(=O)N[C@@H]1CCN(c2cc(C(=O)NCC(=O)O)ccc2NC(=O)c2cc(Br)c(Br)[nH]2)C1 | microbial growth | broth dilution | ATCC27853 | – | – | MIC | > 32 µg/mL
COc1cc(-c2[nH]nnc2C(=O)c2ccccc2)ccc1O | microbial growth | absorbance | – | 10 µM | 24 h | activity vs control | 95%
O=C(C=Cc1ccc(O)c(O)c1)OCCc1ccccc1 | microbial growth | broth dilution | ATCC27853 | – | – | MIC | 64 µg/mL (≈ 225 µM)
COc1cc(C#CC(O)c2ccccc2)ccc1O (stereo not drawn) | microbial growth | absorbance | – | 100 µM | 24 h | activity vs control | 82%
CC(C)(O/N=C(\C(=O)N[C@@H]1C(=O)N2C(C(=O)[O-])=C(C[n+]3ccccc3)CS[C@H]12)c1csc(N)n1)C(=O)O | microbial growth | disc diffusion | – | 2000 µg/mL | 24 h | inhibition zone | 9.5 mm
Cc1[nH]c(C(=O)Nc2ccc(C(=O)NCc3n[nH]c(=O)o3)cc2N2CCNCC2)c(Cl)c1Cl.Cl | microbial growth | broth dilution | ATCC27853 | – | – | MIC | > 32 µg/mL
COc1ccccc1C(=O)C#Cc1ccc(F)c(F)c1 | microbial growth | absorbance | – | 10 µM | 24 h | activity vs control | 86%
